{"source": "ChEMBL document CHEMBL1144707", "about": "“Antiparasitic, antineuroinflammatory, and cytotoxic polyketides from the marine sponge Plakortis angulospiculatus collected in Brazil” (J Nat Prod, 2008)", "note": "The source made the active and inactive calls. No cut-off for these calls is given here."}
{"system": "Leishmania chagasi", "experiment": "Induction of morphological changes in Leishmania chagasi promastigotes assessed as cell membrane detachment at 17 ug/ml after 5 hrs by electron microscopy", "format": "functional, organism-based", "conditions": "not given", "summary_of_the_method": "(§1)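 Promastigotes (kept in M-199 with 10% calf serum and 0.25% hemin at 24 °C) incubated with compound at 17 µg/mL at 24 °C for 0, 1, 3, 5 or 7 h. Cells then processed for transmission electron microscopy and compared with an untreated control for ultrastructural changes.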"}
{"smiles": "CC/C=C/[C@H](CC)C/C(=C/[C@@]1(CC)C[C@H](CC)[C@H](CC(=O)O)OO1)CC", "note": "[PLAKORTIDE N]", "Activity": "Active"}
{"system": "Leishmania chagasi", "experiment": "Induction of morphological changes in Leishmania chagasi promastigotes assessed as mitochondrial swelling at 17 ug/ml after 3 hrs by electron microscopy", "format": "functional, organism-based", "conditions": "not given", "summary_of_the_method": "as §1"}
{"smiles": "CC/C=C/[C@H](CC)C/C(=C/[C@@]1(CC)C[C@H](CC)[C@H](CC(=O)O)OO1)CC", "note": "[PLAKORTIDE N]", "Activity": "Active"}
{"system": "not listed separately", "experiment": "Selectivity index, ratio of IC50 for human macrophages to IC50 for antileishmanial activity against Leishmania chagasi intracellular amastigotes", "format": "functional", "conditions": "not given", "summary_of_the_method": "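Ratio of macrophage cytotoxicity IC50 (MTT, 48 h) to IC50 against L. chagasi intracellular amastigotes.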"}
{"smiles": "CC/C=C/[C@H](CC)C[C@]1(CC)C=C(CC)/C(=C/C(=O)OC)O1", "Selectivity index": 18.6}
{"smiles": "CC/C=C/[C@H](CC)C/C(=C/[C@@]1(CC)C[C@H](CC)[C@H](CC(=O)O)OO1)CC", "note": "[PLAKORTIDE N]", "Selectivity index": 31.7}
{"system": "HL-60", "experiment": "Cytotoxicity against human HL60 cells", "format": "functional, cell-based", "conditions": "not given", "units": {"IC50": "µg/mL"}}
{"smiles": "CC/C=C/[C@H](CC)C[C@]1(CC)C=C(CC)/C(=C/C(=O)OC)O1", "IC50": 8.6}
{"system": "MDA-MB-435", "experiment": "Cytotoxicity against human MDA-MB-435 cells", "format": "functional, cell-based", "conditions": "not given", "units": {"IC50": "µg/mL"}}
{"smiles": "CC/C=C/[C@H](CC)C[C@]1(CC)C=C(CC)/C(=C/C(=O)OC)O1", "IC50": 9.6}
{"system": "Leishmania chagasi", "experiment": "Antileishmanial activity against Leishmania chagasi promastigotes infected in hamster after 48 hrs by MTT assay", "format": "functional, organism-based", "conditions": "not given", "summary_of_the_method": "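Promastigotes maintained in M-199 with 10% calf serum and 0.25% hemin at 24 °C, seeded at 1 × 10^6 cells/well. Incubated with 0.488–500 µg/mL for 48 h at 24 °C, pentamidine as standard. Viability by MTT at 570 nm.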", "units": {"IC50": "µg/mL"}}
{"smiles": "CC/C=C/[C@H](CC)C[C@]1(CC)C=C(CC)/C(=C/C(=O)OC)O1", "IC50": 8.5}
{"smiles": "CC/C=C/[C@H](CC)C/C(=C/[C@@]1(CC)C[C@H](CC)[C@H](CC(=O)O)OO1)CC", "note": "[PLAKORTIDE N]", "IC50": 1.9}
{"system": "Leishmania chagasi", "experiment": "Induction of morphological changes in Leishmania chagasi promastigotes assessed as increase in vacuoles at 17 ug/ml after 3 hrs by electron microscopy", "format": "functional, organism-based", "conditions": "not given", "summary_of_the_method": "as §1"}
{"smiles": "CC/C=C/[C@H](CC)C/C(=C/[C@@]1(CC)C[C@H](CC)[C@H](CC(=O)O)OO1)CC", "note": "[PLAKORTIDE N]", "Activity": "Active"}
{"system": "not listed separately", "experiment": "Selectivity index, ratio of mouse peritoneal macrophages to Antitrypanosomal activity against Trypanosoma cruzi Y", "conditions": "not given"}
{"smiles": "CC/C=C/[C@H](CC)C[C@]1(CC)C=C(CC)/C(=C/C(=O)OC)O1", "Selectivity index": 1.8}
{"smiles": "CC/C=C/[C@H](CC)C/C(=C/[C@@]1(CC)C[C@H](CC)[C@H](CC(=O)O)OO1)CC", "note": "[PLAKORTIDE N]", "Selectivity index": 7.1}
{"system": "Trypanosoma cruzi", "experiment": "Antitrypanosomal activity against Trypanosoma cruzi Y infected in […] LLC-MK2 cells after 24 hrs by MTT assay", "format": "functional, organism-based", "conditions": "LLC-MK2, 24 h", "summary_of_the_method": "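Free trypomastigotes (Y strain) from LLC-MK2 cultures, seeded at 1 × 10^6 cells/well. Incubated up to 100 µg/mL for 24 h at 37 °C in 5% CO2, benznidazole as standard. Viability by MTT conversion, formazan extracted with 10% SDS for 18 h at 24 °C. IC50 in µg/mL.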", "units": {"IC50": "µg/mL"}}
{"smiles": "CC/C=C/[C@H](CC)C[C@]1(CC)C=C(CC)/C(=C/C(=O)OC)O1", "IC50": 16.5}
{"smiles": "CC/C=C/[C@H](CC)C/C(=C/[C@@]1(CC)C[C@H](CC)[C@H](CC(=O)O)OO1)CC", "note": "[PLAKORTIDE N]", "IC50": 2.3}
{"system": "Macrophage", "experiment": "Induction of nitric oxide in BALB/c mouse peritoneal macrophages at 4 ug/mL after 24 hrs by griess assay", "format": "functional, cell-based", "conditions": "not given", "summary_of_the_method": "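Peritoneal macrophages incubated 24 h at 37 °C with compound at 4 µg/mL. LPS at 50 µg/mL served as the internal activation control. NO measured by Griess reaction, absorbance at 540 nm.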"}
{"smiles": "CC/C=C/[C@H](CC)C/C(=C/[C@@]1(CC)C[C@H](CC)[C@H](CC(=O)O)OO1)CC", "note": "[PLAKORTIDE N]", "Activity": "inactive"}
{"system": "Leishmania chagasi", "experiment": "Induction of morphological changes in Leishmania chagasi promastigotes assessed as nuclear destruction with chromatin decondensation at 17 ug/ml after 5 hrs by electron microscopy", "format": "functional, organism-based", "conditions": "not given", "summary_of_the_method": "as §1"}
{"smiles": "CC/C=C/[C@H](CC)C/C(=C/[C@@]1(CC)C[C@H](CC)[C@H](CC(=O)O)OO1)CC", "note": "[PLAKORTIDE N]", "Activity": "Active"}
{"system": "not listed separately", "experiment": "Cytotoxicity against human macrophages after 48 hrs by MTT assay", "format": "cell-based, Macrophage", "conditions": "Homo sapiens, Macrophage, 48 h; read-out: IC50", "units": {"IC50": "µg/mL"}}
{"smiles": "CC/C=C/[C@H](CC)C[C@]1(CC)C=C(CC)/C(=C/C(=O)OC)O1", "IC50": 30.2}
{"smiles": "CC/C=C/[C@H](CC)C/C(=C/[C@@]1(CC)C[C@H](CC)[C@H](CC(=O)O)OO1)CC", "note": "[PLAKORTIDE N]", "IC50": 16.6}
{"system": "Leishmania chagasi", "experiment": "Induction of morphological changes in Leishmania chagasi promastigotes assessed as flagellar blebs at 17 ug/ml after 3 hrs by electron microscopy", "format": "functional, organism-based", "conditions": "not given", "summary_of_the_method": "as §1"}
{"smiles": "CC/C=C/[C@H](CC)C/C(=C/[C@@]1(CC)C[C@H](CC)[C@H](CC(=O)O)OO1)CC", "note": "[PLAKORTIDE N]", "Activity": "Active"}
{"system": "not listed separately", "experiment": "Antiinflammatory activity in rat neonatal brain microglia cells assessed as phorbol 12-myristate 13-acetate-stimulated thromboxane B2 release", "format": "functional, cell-based", "conditions": "not given", "summary_of_the_method": "(§2)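 Rat neonatal brain microglia, 2 × 10^5 cells per well, primed with E. coli LPS (0.3 ng/mL) for 17 h at 35.9 °C in 5% CO2. Cells were washed with HBSS, exposed to compounds (0.1–10 µM) or DMSO vehicle for 15 min, then stimulated with PMA (1 µM) for 70 min. O2-, TXB2 and LDH release were measured, duplicates, two independent experiments. IC50 for O2- and TXB2. LDH50 is the concentration giving 50% of the LDH release seen with 0.1% Triton X-100.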", "units": {"IC50": "µM"}}
{"smiles": "CC/C=C/[C@H](CC)C[C@]1(CC)C=C(CC)/C(=C/C(=O)OC)O1", "IC50": "> 10"}
{"smiles": "CC/C=C/[C@H](CC)C/C(=C/[C@@]1(CC)C[C@H](CC)[C@H](CC(=O)O)OO1)CC", "note": "[PLAKORTIDE N]", "IC50": 0.93}
{"system": "not listed separately", "experiment": "Toxicity in BALB/c mouse erythrocytes assessed as hemolysis at 6.25 ug/ml after 2 hrs", "format": "cell-based, Erythrocyte", "conditions": "read-out: Activity", "summary_of_the_method": "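A 3% suspension of BALB/c mouse erythrocytes incubated with compounds for 2 h at 25 °C. Supernatant absorbance read at 550 nm.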", "units": {"hemolysis at 2 h, 6.25 ug/ml": "%"}}
{"smiles": "CC/C=C/[C@H](CC)C[C@]1(CC)C=C(CC)/C(=C/C(=O)OC)O1", "hemolysis at 2 h, 6.25 ug/ml": 7.24}
{"smiles": "CC/C=C/[C@H](CC)C/C(=C/[C@@]1(CC)C[C@H](CC)[C@H](CC(=O)O)OO1)CC", "note": "[PLAKORTIDE N]", "hemolysis at 2 h, 6.25 ug/ml": 0}
{"system": "Leishmania chagasi", "experiment": "Induction of morphological changes in Leishmania chagasi promastigotes assessed as abnormal chromatin at 17 ug/ml after 3 hrs by electron microscopy", "format": "functional, organism-based", "conditions": "not given", "summary_of_the_method": "as §1"}
{"smiles": "CC/C=C/[C@H](CC)C/C(=C/[C@@]1(CC)C[C@H](CC)[C@H](CC(=O)O)OO1)CC", "note": "[PLAKORTIDE N]", "Activity": "Active"}
{"system": "Leishmania chagasi", "experiment": "Induction of morphological changes in Leishmania chagasi promastigotes assessed as nuclear membrane blebs at 17 ug/ml after 5 hrs by electron microscopy", "format": "functional, organism-based", "conditions": "not given", "summary_of_the_method": "as §1"}
{"smiles": "CC/C=C/[C@H](CC)C/C(=C/[C@@]1(CC)C[C@H](CC)[C@H](CC(=O)O)OO1)CC", "note": "[PLAKORTIDE N]", "Activity": "Active"}
{"system": "SF-295", "experiment": "Cytotoxicity against human SF295 cells", "format": "functional, cell-based", "conditions": "not given", "units": {"IC50": "µg/mL"}}
{"smiles": "CC/C=C/[C@H](CC)C[C@]1(CC)C=C(CC)/C(=C/C(=O)OC)O1", "IC50": 11.4}
{"system": "not listed separately", "experiment": "Antiinflammatory activity in rat neonatal brain microglia cells assessed as drug level causing 50% LDH release", "format": "functional, cell-based", "conditions": "not given", "summary_of_the_method": "as §2", "units": {"IC50": "µM"}}
{"smiles": "CC/C=C/[C@H](CC)C[C@]1(CC)C=C(CC)/C(=C/C(=O)OC)O1", "IC50": "> 10"}
{"smiles": "CC/C=C/[C@H](CC)C/C(=C/[C@@]1(CC)C[C@H](CC)[C@H](CC(=O)O)OO1)CC", "note": "[PLAKORTIDE N]", "IC50": "> 10"}
{"system": "Leishmania chagasi", "experiment": "Antileishmanial activity against Leishmania chagasi intracellular amastigotes infected in hamster macrophages after 48 hrs […]", "format": "functional, organism-based", "conditions": "Leishmania chagasi, 48 h; read-out: IC50", "summary_of_the_method": "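Intracellular amastigotes tested in infected macrophages, with pentavalent antimony as standard. Amastigotes were obtained from hamster spleens 60–70 days postinfection. Parasite burden was scored as the mean number of amastigotes per macrophage over 500 cells. Result expressed as IC50.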", "units": {"IC50": "µg/mL"}}
{"smiles": "CC/C=C/[C@H](CC)C[C@]1(CC)C=C(CC)/C(=C/C(=O)OC)O1", "IC50": 1.6}
{"smiles": "CC/C=C/[C@H](CC)C/C(=C/[C@@]1(CC)C[C@H](CC)[C@H](CC(=O)O)OO1)CC", "note": "[PLAKORTIDE N]", "IC50": 0.5}
{"system": "HCT-8", "experiment": "Cytotoxicity against human HCT8 cells", "format": "functional, cell-based", "conditions": "not given", "units": {"IC50": "µg/mL"}}
{"smiles": "CC/C=C/[C@H](CC)C[C@]1(CC)C=C(CC)/C(=C/C(=O)OC)O1", "IC50": 7.2}
{"system": "not listed separately", "experiment": "Antiinflammatory activity in rat neonatal brain microglia cells assessed as phorbol 12-myristate 13-acetate-stimulated superoxide release", "format": "functional, cell-based", "conditions": "not given", "summary_of_the_method": "as §2", "units": {"IC50": "µM"}}
{"smiles": "CC/C=C/[C@H](CC)C[C@]1(CC)C=C(CC)/C(=C/C(=O)OC)O1", "IC50": "> 10"}
{"smiles": "CC/C=C/[C@H](CC)C/C(=C/[C@@]1(CC)C[C@H](CC)[C@H](CC(=O)O)OO1)CC", "note": "[PLAKORTIDE N]", "IC50": "> 10"}
